pEC50: −log10 of the molar value. Activity calls are given as the source filed them. The calls are words filed in the database; no cut-off is given here.
What was measured:
[1] = target: T1, Muscarinic acetylcholine receptor M4 (Rattus norvegicus) (UniProt P08485); test: Positive allosteric modulation activity at rat M4 receptor expressed in CHO cells co-expressing Gqi5 protein assessed as potentiation of EC20 acetyl choline-induced response by calcium mobilization assay relative to acetylcholine; assay type: functional, cell-based
T1 sequence (whole entry): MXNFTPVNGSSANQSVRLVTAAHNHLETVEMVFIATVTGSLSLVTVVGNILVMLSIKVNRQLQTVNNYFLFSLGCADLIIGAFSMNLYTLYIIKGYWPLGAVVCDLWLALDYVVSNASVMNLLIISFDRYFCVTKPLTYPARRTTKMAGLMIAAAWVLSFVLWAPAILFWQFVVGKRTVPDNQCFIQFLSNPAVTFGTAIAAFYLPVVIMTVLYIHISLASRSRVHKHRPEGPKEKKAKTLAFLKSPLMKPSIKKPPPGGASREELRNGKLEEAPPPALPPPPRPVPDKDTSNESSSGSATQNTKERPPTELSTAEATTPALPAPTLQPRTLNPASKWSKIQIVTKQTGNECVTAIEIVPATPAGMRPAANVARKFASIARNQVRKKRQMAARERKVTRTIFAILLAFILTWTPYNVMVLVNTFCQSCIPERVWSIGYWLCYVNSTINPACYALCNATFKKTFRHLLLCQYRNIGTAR
In short: (§1)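 Calcium mobilization in CHO cells stably co-expressing human or rat M4 with the chimeric Gqi5 protein. Test compound given with a fixed EC20 concentration of acetylcholine. Potency reported as EC50; efficacy as % of the acetylcholine maximum. Means of three independent experiments, each in triplicate.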

[2] = Selectivity ratio of EC50 for rat M4 receptor expressed in CHO cells co-expressing Gqi5 protein to EC50 for human M4 receptor expressed in CHO cells co-expressing Gqi5 protein; assay type: cell-based
[3] = target: T2, Muscarinic acetylcholine receptor M4 (Homo sapiens, UniProt P08173); test: Positive allosteric modulation activity at human M4 receptor expressed in CHO cells co-expressing Gqi5 protein assessed as potentiation of EC20 acetyl choline-induced response by calcium mobilization assay; assay type: functional, cell-based; details: for pEC50: read-out: EC50; in short: as §1
T2 sequence (P08173 whole entry): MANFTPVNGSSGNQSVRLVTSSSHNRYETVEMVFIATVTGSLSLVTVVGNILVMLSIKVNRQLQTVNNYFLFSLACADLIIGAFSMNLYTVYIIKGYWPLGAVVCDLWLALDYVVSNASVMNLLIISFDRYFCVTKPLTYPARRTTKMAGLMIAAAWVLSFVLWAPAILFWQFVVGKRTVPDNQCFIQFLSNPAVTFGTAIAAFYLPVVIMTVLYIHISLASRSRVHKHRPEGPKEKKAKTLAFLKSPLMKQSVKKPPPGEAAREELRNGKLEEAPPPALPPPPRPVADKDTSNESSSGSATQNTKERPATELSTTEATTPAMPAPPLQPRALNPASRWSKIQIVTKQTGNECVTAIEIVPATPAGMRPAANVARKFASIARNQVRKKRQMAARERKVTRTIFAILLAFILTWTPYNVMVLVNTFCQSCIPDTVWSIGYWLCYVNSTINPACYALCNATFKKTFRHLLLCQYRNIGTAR

Cytochrome P450 = test: Inhibition of Cytochrome P450 (unknown origin); assay type: ADME, protein assay; details: human
[4] = Fraction unbound in human plasma; assay type: ADME, cell-free
In short: (§2)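 Plasma protein binding, reported as fraction unbound in rat and human plasma. Single experiment (n=1) run in triplicate.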

Cytochrome P450 1A2 = target: T3, Cytochrome P450 1A2 (Homo sapiens, UniProt P05177); test: Inhibition of CYP1A2 (unknown origin); assay type: ADME
T3 sequence (P05177 whole entry): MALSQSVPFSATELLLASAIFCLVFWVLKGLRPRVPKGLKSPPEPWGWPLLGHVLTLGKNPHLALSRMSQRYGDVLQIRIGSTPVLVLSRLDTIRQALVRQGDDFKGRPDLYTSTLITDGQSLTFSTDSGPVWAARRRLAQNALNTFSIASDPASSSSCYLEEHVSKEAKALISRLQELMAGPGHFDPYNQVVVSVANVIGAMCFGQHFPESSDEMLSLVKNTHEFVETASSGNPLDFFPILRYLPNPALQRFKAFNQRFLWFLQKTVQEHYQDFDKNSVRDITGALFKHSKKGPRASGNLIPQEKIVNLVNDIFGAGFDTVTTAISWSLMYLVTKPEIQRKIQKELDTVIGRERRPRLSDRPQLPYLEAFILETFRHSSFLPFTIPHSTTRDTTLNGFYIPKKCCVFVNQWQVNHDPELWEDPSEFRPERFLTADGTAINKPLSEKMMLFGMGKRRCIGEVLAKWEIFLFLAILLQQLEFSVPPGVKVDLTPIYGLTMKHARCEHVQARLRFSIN

[5] = target: T4, Muscarinic acetylcholine receptor M4 (Rattus norvegicus, UniProt P08485); test: Positive allosteric modulation activity at rat M4 receptor expressed in CHO cells co-expressing Gqi5 protein assessed as potentiation of EC20 acetyl choline-induced response by calcium mobilization assay; assay type: functional, cell-based; details: for pEC50: read-out: EC50; in short: as §1
T4 sequence (P08485 whole entry): T1 sequence (whole entry)

[6] = Fraction unbound in rat plasma; assay type: ADME, cell-free; in short: as §2
[7] = Ratio of drug level in Sprague-Dawley rat brain to plasma at 0.2 to 0.25 mg/kg, iv administered as cassette dose measured 0.25 hrs post dose; assay type: ADME, organism-based; details: brain and plasma
In short: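 Male Sprague-Dawley rats (n=1) received an IV cassette dose of 0.20-0.25 mg/kg. Brain and plasma sampled 0.25 hr post-administration. Total brain:plasma partition coefficient (Kp) measured; unbound coefficient (Kp,uu) calculated.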

[8] = Drug metabolism in cryopreserved human hepatocytes assessed as secondary alcohol 18 formation; assay type: ADME, cell-based, Hepatocyte
[9] = Drug metabolism in cryopreserved rat hepatocytes assessed as secondary alcohol 18 formation; assay type: ADME, cell-based, Hepatocyte
[10] = target: T5, Muscarinic acetylcholine receptor M4 (Homo sapiens) (UniProt P08173); test: Positive allosteric modulation activity at human M4 receptor expressed in CHO cells co-expressing Gqi5 protein assessed as potentiation of EC20 acetyl choline-induced response by calcium mobilization assay relative to acetylcholine; assay type: functional, cell-based; in short: as §1
T5 sequence (whole entry): T2 sequence (P08173 whole entry)

[11] = target: T6, Muscarinic acetylcholine receptor M5 (Homo sapiens) (UniProt P08912); test: Positive allosteric modulation activity at human M5 receptor
T6 sequence (whole entry): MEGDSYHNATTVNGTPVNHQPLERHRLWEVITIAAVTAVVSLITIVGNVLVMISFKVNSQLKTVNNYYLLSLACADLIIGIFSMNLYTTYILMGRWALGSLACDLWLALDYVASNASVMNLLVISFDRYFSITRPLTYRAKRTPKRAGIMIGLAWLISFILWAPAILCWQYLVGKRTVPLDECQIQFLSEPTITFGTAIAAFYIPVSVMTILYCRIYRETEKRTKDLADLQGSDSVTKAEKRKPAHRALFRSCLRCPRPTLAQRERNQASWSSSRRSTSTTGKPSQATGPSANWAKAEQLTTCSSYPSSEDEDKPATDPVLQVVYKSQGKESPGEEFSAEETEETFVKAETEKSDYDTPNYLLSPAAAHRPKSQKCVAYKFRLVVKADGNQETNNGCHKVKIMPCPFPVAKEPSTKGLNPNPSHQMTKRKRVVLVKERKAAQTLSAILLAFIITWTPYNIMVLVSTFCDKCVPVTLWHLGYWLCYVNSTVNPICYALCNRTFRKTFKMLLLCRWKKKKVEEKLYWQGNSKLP

[12] = Intrinsic clearance in human microsomes; assay type: ADME, Microsome
In short: (§3)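 Hepatic microsomal intrinsic clearance, from which predicted hepatic clearance was derived. Single experiment (n=1) run in triplicate.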

[13] = Intrinsic clearance in rat microsomes; assay type: ADME, Microsome; in short: as §3
[14] = Drug level in cryopreserved human hepatocytes treated with (3-amino-4,6-dimethylthieno[2,3-b]pyridin-2-yl)(pyridin-4-yl)methanone assessed as compound formation; assay type: ADME, cell-based, Hepatocyte
[15] = Drug level in cryopreserved rat hepatocytes treated with (3-amino-4,6-dimethylthieno[2,3-b]pyridin-2-yl)(pyridin-4-yl)methanone assessed as compound formation; assay type: ADME, cell-based, Hepatocyte

Row | Structure (SMILES) | %max [1] [%] | Ratio EC50 [2] | pEC50 [3] | inhibition (INH) (Cytochrome P450) | fraction unbound [4] | inhibition (INH) (Cytochrome P450 1A2) | pEC50 [5] | fraction unbound [6] | Kp at 0.25 h [7] | Drug metabolism [8] | Drug metabolism [9] | %max [10] [%] | Activity [11] | CLint scaled [12] [mL/min/kg] | EC50 ([3]; read-out: pEC50 (converted)) [nM] | EC50 ([5]; read-out: pEC50 (converted)) [nM] | CLint scaled [13] [mL/min/kg] | Drug metabolism [14] | Drug metabolism [15]
1 | Cc1cc(C)c2c(N)c(C(=O)c3ccncc3)sc2n1 | 64 | 4 to 7 | 6.23 | Not Active | 0.005 to 0.18 | Active | 5.65 | 0.005 to 0.18 | 0.83 to 6.95 | Metabolite_Detected | Metabolite_Detected | 71 | – | – | – | – | – | – | –
2 | Cc1nc2sc(C(=O)c3ccccc3)c(N)c2c(C)c1C | 71 to 80.5 | – | 6.86 to 6.92 | – | 0.007 | – | 6.84 to 7.12 | 0.008 | – | – | – | 76 to 76.8 | inactive | 429 | 138 | 145 | 2070 | – | –
3 | Cc1cc(C)c2c(N)c(C(O)c3ccncc3)sc2n1 (configuration not stated) | – | – | < 5.00 | – | – | – | < 5.00 | – | – | – | – | – | – | – | – | – | – | Metabolite_Detected | Metabolite_Detected

Source: ChEMBL document CHEMBL4477243, “Discovery and SAR of a novel series of potent, CNS penetrant M4 PAMs based on a non-enolizable ketone core: Challenges in disposition” (Bioorg Med Chem Lett, 2016)
